In brackets after ≈: the same amount, converted by molar mass.
Experiments:
Format in all cases: physicochemical
[1] = Saturated solubility of compound in ethanol
[2] = Saturated solubility of compound in benzyl alcohol
[3] = Saturated solubility of compound in phenoxy ethanol
[4] = Saturated solubility of compound in dimethyl isosorbide
[5] = Saturated solubility of compound in propylene glycol
[6] = Saturated solubility of compound in transcutol p
[7] = Saturated solubility of compound in glycerin
[8] = Saturated solubility of compound in water
Summary of the method: (§1)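 Saturated solubility in the named medium (water or buffer at the stated pH), reported in mg ml−1. Levels below the detection limit are reported as BLOQ.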

[9] = Saturated solubility of compound in buffer at pH 3.5; summary of the method: as §1
[10] = Saturated solubility of compound in buffer at pH 4.5; summary of the method: as §1
[11] = Saturated solubility of compound in buffer at pH 5.5; summary of the method: as §1
[12] = Solubility of compound at pH 7.4; settings: buffer
[13] = Saturated solubility of compound in isopropanol
[14] = Saturated solubility of compound in oleyl-alcohol
[15] = Saturated solubility of compound in isopropyl myristate
[16] = Saturated solubility of compound in crodamol-GTC
[17] = Saturated solubility of compound in buffer at pH 7; summary of the method: as §1

Row | Compound | solubility thermodynamic [1] [µg/mL] | solubility [2] [µg/mL] | solubility thermodynamic [3] [µg/mL] | solubility ([4]; BLD = below limit of detection) | solubility thermodynamic [5] [µg/mL] | solubility thermodynamic [6] [µg/mL] | solubility thermodynamic [7] [µg/mL] | solubility ([8]; water, read-out: solubility) [µg/mL] | solubility [9] [µg/mL] | solubility [10] [µg/mL] | solubility thermodynamic [11] [µg/mL] | solubility [12] [µg/mL] | solubility thermodynamic [13] [µg/mL] | solubility [4] [µg/mL] | solubility thermodynamic [14] [µg/mL] | solubility thermodynamic [15] [µg/mL] | solubility thermodynamic [16] [µg/mL] | solubility ([8]; buffer, BLD = below limit of detection) | solubility thermodynamic [17] [µg/mL]
1 | CS(=O)(=O)O.Cc1nc(N(C)C(=O)Cc2ccc(-c3ccccn3)cc2)sc1S(N)(=O)=O [PRITELIVIR MESYLATE] | 700 | 2000 | 10700 | Bld | 4700 | 1300 | 13100 | 1200 | 1300 | 400 | 200 |  |  |  |  |  |  |  | 
2 | Cc1nc(N(C)C(=O)Cc2ccc(-c3ccccn3)cc2)sc1S(N)(=O)=O [PRITELIVIR] | 300 (≈ 745 µM) | 2200 (≈ 5470 µM) | 2200 (≈ 5470 µM) |  | 28400 (≈ 70600 µM) | 44800 (≈ 111000 µM) | 500 (≈ 1240 µM) |  | 100 (≈ 248 µM) | 100 (≈ 248 µM) | 100 (≈ 248 µM) | 11.5 (≈ 28.6 µM) | 400 (≈ 994 µM) | 82300 (≈ 204000 µM) | 100 (≈ 248 µM) | 100 (≈ 248 µM) | 200 (≈ 497 µM) | Bld | 100 (≈ 248 µM)

From ChEMBL document CHEMBL4354791, “Different solid forms for optimizing route of administration of the herpes drug Pritelivir” (Medchemcomm, 2019)
